# Data from ChEMBL document CHEMBL1125029, “Chemical and biochemical studies of 2-propynylpyrrolidine derivatives. Restricted-rotation analogues of N-methyl-N-(1-methyl-4-pyrrolidino-2-butynyl)acetamide (BM-5)” (J Med Chem, 1990).
# How the values were obtained:
# [1] = target: Muscarinic acetylcholine receptor; test: (§1) Binding activity against Muscarinic acetylcholine receptor in rat cortex, using [3H]QNB as a radioligand.; format: tissue-based
# Method in brief: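 Radioligand 250 pM (30.0 Ci/mmol). Competitor at final 10^-12 to 10^-3 M. 10 μM atropine defines nonspecific binding. Filtration on PEI-soaked GF/B filters, scintillation counting. Apparent Ki from one-site competitive nonlinear fit.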
# [2] = target: Muscarinic receptor M1 and M2 (Rattus norvegicus) (UniProt P08482+P10980); test: The agonist ratio as the ratio of Ki against [3H]QNB to that of [3H]-CD; format: functional
# [3] = target: Muscarinic acetylcholine receptor; test: Binding activity to the muscarinic acetylcholine receptor in rat cortex, assayed using [3H]CD as a radioligand.; format: tissue-based
# Method in brief: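 Male Wistar rat cerebral cortex homogenate in 10 mM Na/K phosphate pH 7.4, diluted 1:300 (wet wt/v), ~0.75 mg protein per 2.0 mL. 1 nM radioligand (55.5 Ci/mmol), prepared fresh in buffer. Competitor 10^-12 to 10^-3 M. Nonspecific binding with 10 μM atropine. Rapid filtration on PEI-treated filters, scintillation counting. Apparent Ki by one-site competitive nonlinear regression.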
# [4] = target: Muscarinic acetylcholine receptor; test: Binding activity to the muscarinic acetylcholine receptor in rat cortex, assayed using [3H]PZ as a radioligand.; format: tissue-based
# Method in brief: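 Rat (male Wistar, 200-250 g) cortex homogenized in ice-cold Na/K phosphate buffer pH 7.4, diluted 1:400, ~0.55 mg protein per 2.0 mL. 0.1 nM radioligand (84.1 Ci/mmol), made fresh just before use. Unlabeled competitor at final 10^-12 to 10^-3 M. 10 μM atropine for nonspecific. Filtered, counted by liquid scintillation. One-site competitive fit gives apparent Ki.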
# [5] = target: Muscarinic acetylcholine receptor; test: Binding activity to muscarinic acetylcholine receptor in rat heart, assayed using [3H]QNB as a radioligand in the presence of Gpp(NH)p.
# Method in brief: (§2)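 Male Wistar rat heart ventricles flushed, minced, Polytron-homogenized in 10 mM Na/K phosphate pH 7.4, spun 48000 g 15 min 4 °C, resuspended, gauze-filtered, diluted 1:750, 0.15-0.2 mg protein/2.0 mL. 10 μM Gpp(NH)p added to homogenate for line 3. Competitor 10^-12 to 10^-3 M. 10 μM atropine nonspecific. Filtration, scintillation counting. Ki from one-site fit.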
# [6] = target: Muscarinic acetylcholine receptor; test: Binding activity to muscarinic acetylcholine receptor in rat heart, assayed using [3H]-QNB as a radioligand.; method in brief: as §2
# [7] = target: T1, Muscarinic acetylcholine receptor M1 (Rattus norvegicus) (UniProt P08482); test: Muscarinic 1 receptor agonistic activity as the selectivity ratio of Ki against [3H]-QNB to that of [3H]PZ; format: functional
# T1 sequence (whole entry): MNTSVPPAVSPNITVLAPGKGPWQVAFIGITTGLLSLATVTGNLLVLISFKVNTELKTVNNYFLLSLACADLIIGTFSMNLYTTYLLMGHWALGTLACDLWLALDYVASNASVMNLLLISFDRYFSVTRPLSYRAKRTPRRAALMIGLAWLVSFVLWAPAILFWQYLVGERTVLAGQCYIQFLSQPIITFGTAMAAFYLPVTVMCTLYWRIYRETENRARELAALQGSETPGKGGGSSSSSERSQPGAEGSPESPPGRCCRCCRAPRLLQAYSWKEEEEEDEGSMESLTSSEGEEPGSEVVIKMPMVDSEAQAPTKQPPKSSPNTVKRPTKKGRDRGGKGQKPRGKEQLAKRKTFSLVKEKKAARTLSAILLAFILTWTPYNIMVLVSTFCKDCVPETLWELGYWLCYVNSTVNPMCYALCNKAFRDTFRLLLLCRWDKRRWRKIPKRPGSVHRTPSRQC
# [8] = target: T1, Muscarinic acetylcholine receptor M1 (Rattus norvegicus); test: Muscarinic 1 receptor agonistic activity as the selectivity ratio of Ki against [3H]-QNB+ Gpp(NH)p to that of [3H]PZ; format: functional
# [9] = target: T2, Muscarinic acetylcholine receptor M2 (Rattus norvegicus) (UniProt P10980); test: Muscarinic 2 receptor agonistic activity was determined as the selectivity ratio of Ki against [3H]QNB+ Gpp(NH)p to that of [3H]QNB; format: functional
# T2 sequence (whole entry): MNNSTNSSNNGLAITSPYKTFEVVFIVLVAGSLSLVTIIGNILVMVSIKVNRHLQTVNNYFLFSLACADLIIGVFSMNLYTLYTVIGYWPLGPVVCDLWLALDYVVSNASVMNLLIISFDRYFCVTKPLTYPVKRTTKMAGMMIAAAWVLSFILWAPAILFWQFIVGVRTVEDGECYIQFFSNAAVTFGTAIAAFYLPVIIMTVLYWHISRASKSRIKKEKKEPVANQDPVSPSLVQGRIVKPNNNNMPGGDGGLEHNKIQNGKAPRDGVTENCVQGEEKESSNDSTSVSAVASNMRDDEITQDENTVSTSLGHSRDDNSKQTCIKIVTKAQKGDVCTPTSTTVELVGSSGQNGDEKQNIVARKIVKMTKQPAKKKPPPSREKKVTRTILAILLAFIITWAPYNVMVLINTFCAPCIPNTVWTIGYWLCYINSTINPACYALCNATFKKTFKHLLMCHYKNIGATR
# [10] = target: Muscarinic acetylcholine receptor; test: as §1; format: tissue-based; remark: listed apart in the source
# Method in brief: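 Competitor at final 10^-12 to 10^-3 M. 10 μM atropine defines nonspecific binding. Filtration on PEI-soaked GF/B filters, scintillation counting. Apparent Ki from one-site competitive nonlinear fit.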
Ki [1] [µM],Ratio [2],Ki [3] [µM],Ki [4] [µM],Ki [5] [µM],Ki [6] [µM],Ratio [7],Ratio [8],Ratio [9],Ki [10] [µM],Compound
48.9,3.2,15.5,40,175,51.7,1.3,4.4,3.4,,CC(=O)N1CCC[C@H]1C#CCN(C)C
,0.5,0.61,0.1,1,0.85,8.5,10,1.2,0.31,CCOC(=O)N1CCC[C@H]1C#CCN1CCCC1
,12.8,0.25,5.6,19.6,5.16,0.9,3.5,3.8,3.2,CN(C)CC#C[C@H]1CCCN1C(=O)OC(C)(C)C
20.9,5,4.15,13.9,47.1,16.4,1.2,3.4,2.9,,CC(=O)N1CCC[C@H]1C#CC[N+](C)(C)C
,0.5,37.08,25.2,29.3,28.5,1.1,1.2,1,18.7,CN(C)CC#C[C@H]1CCCN1.Cl.Cl
8.5,0.2,37.35,13.2,19.1,20,1.5,1.4,1,,CN(C)CC#C[C@@H]1CCCN1.Cl.Cl
,3,0.33,0.07,0.9,0.13,1.9,13,6.9,0.98,CC(C)(C)OC(=O)N1CCC[C@H]1C#CCN1CCCC1

# The remaining lines, values behind:
Compound,Ki [1] [µM],Ratio [2],Ki [3] [µM],Ki [4] [µM],Ki [5] [µM],Ki [6] [µM],Ratio [7],Ratio [8],Ratio [9],Ki [10] [µM]
CC(=O)N1CCC[C@H]1C#CCN1CCCC1.Cl,4.96,1.9,2.55,2.06,22.6,15.5,7.5,11,1.5,
C(#C[C@@H]1CCCN1)CN1CCCC1.Cl.Cl,2.8,0.5,5.67,2.22,2.08,1.55,0.7,0.9,1.3,
O=CN1CCC[C@H]1C#CCN1CCCC1,4.59,1,4.88,1.23,77,7.62,6.2,62,10,
CS(=O)(=O)N1CCC[C@H]1C#CCN1CCCC1.Cl,,0.8,3.92,6.05,15.1,9.19,1.5,2.5,1.6,3.02
C(#C[C@H]1CCCN1)CN1CCCC1.Cl.Cl,,2.5,1.28,6.5,19.6,12.9,2,3,1.5,3.22
